Source: ChEMBL document CHEMBL1141198, “Design and synthesis of tri-ring P3 benzamide-containing aminonitriles as potent, selective, orally effective inhibitors of cathepsin K” (J Med Chem, 2005)

Experiments:
Osteoclast = assay: In vitro bone resorption in isolated rabbit osteoclasts; format: functional, cell-based; settings: Oryctolagus cuniculus
Summary of the method: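 Bovine bone degraded by isolated rabbit osteoclasts; collagen degradation read by ELISA. 8-point dose–response curves; IC50 derived.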

Rattus norvegicus [1] = assay: Oral bioavailability in rat; format: functional, organism-based
Summary of the method: (§1)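 Single-compound rat PK: 0.5 mg/kg iv and 10 mg/kg oral. Bioavailability from oral versus iv exposure.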

Cathepsin B = Cathepsin B (Homo sapiens, UniProt P07858); assay: Inhibitory constant against human cathepsin B using Boc-Leu-Lys-Arg-AMC substrate
Cathepsin S = Cathepsin S (Homo sapiens, UniProt P25774); assay: Inhibitory constant against human cathepsin S using Z-Val-Val-Arg-AMC substrate
Summary of the method: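 Recombinant human cathepsin S at 500 pM in 50 mM MES pH 6.5, 2.5 mM β-mercaptoethanol, 2.5 mM EDTA, 100 mM NaCl, 0.001% BSA, 10% DMSO. 30 min enzyme–inhibitor preincubation at 21–24 °C, 8 inhibitor concentrations. Started with 60 μM Z-Val-Val-Arg-AMC; initial rates by AMC fluorescence (ex 355/em 460). Ki(app) by Morrison tight-binding fit.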

[2] = Maximum concentration in rat administered with 10 mg/kg, po; format: ADME, organism-based; design: dose 10 mg/kg, route oral; settings: in vivo; summary of the method: as §1
Procathepsin L = Procathepsin L (Homo sapiens, UniProt P07711); assay: Inhibitory constant against human cathepsin L using Z-Phe-Arg-AMC substrate
Summary of the method: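 Recombinant human cathepsin L at 500 pM in 50 mM MES pH 5.5, 2.5 mM DTT, 2.5 mM EDTA, 10% DMSO. Enzyme preincubated with inhibitor (8 concentrations) 30 min at 21–24 °C. Reaction started with 10 μM Z-Phe-Arg-AMC; AMC fluorescence (ex 355/em 460 nm) over first ~5 min. Ki(app) fitted with Morrison tight-binding model.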

Rattus norvegicus [3] = organism: Rattus norvegicus; assay: Terminal half-life in rat; format: functional, organism-based
[4] = molecular target: Cathepsin K (Homo sapiens) (UniProt P43235); assay: Inhibitory constant against human cathepsin K using Z-Phe-Arg-AMC substrate
[5] = Maximum concentration in rat administered with 20 mg/kg, po; format: ADME, organism-based; design: dose 20 mg/kg, route oral; settings: in vivo
Cathepsin K = molecular target: T1, Cathepsin K (Oryctolagus cuniculus, UniProt P43236); assay: Inhibitory constant against rabbit cathepsin K using Z-Phe-Arg-AMC substrate; settings: read-out: Ki app
T1 sequence (P43236 whole entry): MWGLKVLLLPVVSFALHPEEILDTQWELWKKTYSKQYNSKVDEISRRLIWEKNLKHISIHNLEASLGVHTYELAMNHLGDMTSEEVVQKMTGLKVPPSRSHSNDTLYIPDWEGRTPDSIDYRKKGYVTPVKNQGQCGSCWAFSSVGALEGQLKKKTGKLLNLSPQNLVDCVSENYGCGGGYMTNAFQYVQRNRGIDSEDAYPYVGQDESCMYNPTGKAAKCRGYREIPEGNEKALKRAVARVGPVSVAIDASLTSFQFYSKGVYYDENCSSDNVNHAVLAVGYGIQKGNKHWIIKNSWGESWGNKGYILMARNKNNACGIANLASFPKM

Rhesus monkey = assay: Reduction of collagen breakdown products in ovariectomized rhesus monkey dosed at 15, 3 and 0.6 mg/kg, po; format: functional, Macaca mulatta; design: scale not given: the % may be the effect or the level left
Summary of the method: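 OVX rhesus monkeys (mean age 15 y, 3 y post-surgery): vehicle 1% carboxymethylcellulose po qd 2 days, then compound po qd 8–11 days at 15, 3 or 0.6 mg/kg, then 3 days vehicle. Controls on vehicle for 13 days. 24-h urine collected pre-dose, during dosing and 10–17 days after; urinary NTx normalized to creatinine (nM/mM).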

[6] = Plasma clearance in rat administered with 0.5 mg/kg, iv; format: ADME, organism-based; design: dose 0.5 mg/kg, route intravenous
Summary of the method: (§2)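 Rats, three per study, cassette iv dosing of up to four compounds. Formulation DMSO (<20%), PEG 400 (<20%) and water at 0.5 mg/mL per compound, given at 1 mL/kg for 0.5 mg/kg per compound.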

Rattus norvegicus [7] = assay: Terminal half-life in rat administered with 0.5 mg/kg, iv; format: functional, organism-based; design: dose 0.5 mg/kg; summary of the method: as §2
Rattus norvegicus [8] = assay: Mean residence time in rat administered with 0.5 mg/kg, iv; format: functional, organism-based; design: dose 0.5 mg/kg; summary of the method: as §2
[9] = Volume of distribution in rat administered with 0.5 mg/kg, iv; format: ADME, organism-based; design: dose 0.5 mg/kg, route intravenous; settings: in vivo, read-out: Vss; summary of the method: as §2
[10] = Maximum concentration in rat administered with 0.5 mg/kg, iv; format: ADME, organism-based; design: dose 0.5 mg/kg, route intravenous; settings: in vivo
Rattus norvegicus [11] = assay: Terminal half-life in rat administered with 10 mg/kg, po; format: functional, organism-based; design: dose 10 mg/kg; summary of the method: as §1
Rattus norvegicus [12] = assay: Time of peak concentration post-dose in rat administered with 10 mg/kg, po; format: functional, organism-based; design: dose 10 mg/kg; summary of the method: as §1

Cathepsin S, sequence (P25774 whole entry): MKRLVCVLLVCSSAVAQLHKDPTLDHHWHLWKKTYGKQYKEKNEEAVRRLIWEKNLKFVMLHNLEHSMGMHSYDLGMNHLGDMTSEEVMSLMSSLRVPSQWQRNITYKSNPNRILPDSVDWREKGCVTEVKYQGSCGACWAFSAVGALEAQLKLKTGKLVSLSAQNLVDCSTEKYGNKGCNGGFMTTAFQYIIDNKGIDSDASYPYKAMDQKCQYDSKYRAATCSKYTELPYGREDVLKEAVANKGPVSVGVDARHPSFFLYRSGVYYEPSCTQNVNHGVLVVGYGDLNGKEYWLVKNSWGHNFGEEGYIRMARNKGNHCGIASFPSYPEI
Procathepsin L, sequence (P07711 whole entry): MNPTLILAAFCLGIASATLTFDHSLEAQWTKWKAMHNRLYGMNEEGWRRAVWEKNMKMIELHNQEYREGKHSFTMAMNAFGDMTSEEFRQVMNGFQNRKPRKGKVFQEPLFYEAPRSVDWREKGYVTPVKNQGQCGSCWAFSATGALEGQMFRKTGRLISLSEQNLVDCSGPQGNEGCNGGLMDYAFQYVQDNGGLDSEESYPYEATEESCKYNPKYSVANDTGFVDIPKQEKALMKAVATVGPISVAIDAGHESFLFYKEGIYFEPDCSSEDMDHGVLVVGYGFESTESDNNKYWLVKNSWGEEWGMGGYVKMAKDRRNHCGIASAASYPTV

SMILES	IC50 (Osteoclast) [nM]	Ki (Cathepsin B; read-out: Ki app) [nM]	Ki (Cathepsin S; read-out: Ki app) [nM]	Ki (Procathepsin L; read-out: Ki app) [nM]	Ki ([4]; read-out: Ki app) [nM]	clearance [6] [mL/min/kg]	Vd [9] [L/kg]	Cmax [10] [nM]	bioavailability (Rattus norvegicus [1]) [%]	T1/2 (Rattus norvegicus [7]) [h]	MRT (Rattus norvegicus [8]) [h]	other results
N#CCNC(=O)C1(NC(=O)c2ccc(-c3csc(N4CCC(N5CCCCC5)CC4)n3)cc2)CCCCC1	3	690	42000	8800	0.45				35			Cmax [2]: 360 nM; T1/2 (Rattus norvegicus [3]): 3.35 h
CN1CCN(c2nc(-c3ccc(C(=O)NC4(C(=O)NCC#N)CCCCC4)cc3)cs2)CC1	5	1000	47000	6000	0.2				68			Cmax [5]: 1400 nM; Ki (Cathepsin K): 0.5 nM; T1/2 (Rattus norvegicus [3]): 3.4 h; Activity (Rhesus monkey): 76%
CC(C)(C)N1CCN(c2nc(-c3ccc(C(=O)NC4(C(=O)NCC#N)CCCCC4)cc3)cs2)CC1	1	910	19000	8800	0.29				44			Cmax [2]: 800 nM; T1/2 (Rattus norvegicus [3]): 1.67 h
N#CCNC(=O)C1(NC(=O)c2ccc(-c3csc(N4CCC(N5CCOCC5)CC4)n3)cc2)CCCCC1	3	670	6400	16000	< 0.25				48			Cmax [2]: 1700 nM; T1/2 (Rattus norvegicus [3]): 5.33 h
N#CCNC(=O)C1(NC(=O)c2ccc(-c3ccc(S(=O)(=O)N4CCN(CC(F)(F)F)CC4)cc3)cc2)CCCCC1	320	56000	5500	540	6.1	40	1.55	1200		0.767	0.65	
N#CCNC(=O)C1(NC(=O)c2ccc(-c3csc(N4CCN(C5CCOCC5)CC4)n3)cc2)CCCCC1	8	840	17000	> 150000	0.47			490		1.07	0.983	

Continued, in another order:

IC50 (Osteoclast) [nM]	Ki (Cathepsin B; read-out: Ki app) [nM]	Ki (Cathepsin S; read-out: Ki app) [nM]	Ki (Procathepsin L; read-out: Ki app) [nM]	Ki ([4]; read-out: Ki app) [nM]	clearance [6] [mL/min/kg]	Vd [9] [L/kg]	Cmax [10] [nM]	SMILES	bioavailability (Rattus norvegicus [1]) [%]	T1/2 (Rattus norvegicus [7]) [h]	MRT (Rattus norvegicus [8]) [h]	other results
20	380	9100	430	< 0.25	82	3.29	1000	N#CCNC(=O)C1(NC(=O)c2ccc(-c3ccc(S(=O)(=O)N4CCNCC4)cc3)cc2)CCCCC1		1.3	0.667	
40					84	10.7	360	CC(C)(C)NC1CCN(c2ccc(-c3ccc(C(=O)NC4(C(=O)NCC#N)CCCCC4)cc3)cc2)CC1		1.93	2.17	Ki (Cathepsin B; read-out: Ki): 76000 nM; Ki (Cathepsin S; read-out: Ki): 3900 nM; Ki (Procathepsin L; read-out: Ki): 1600 nM; Ki ([4]; read-out: Ki): < 0.25 nM
59	640	16000	9100	< 0.25	231	25.3	220	N#CCNC(=O)C1(NC(=O)c2ccc(-c3ccc(OC4CCN(CCO)CC4)cc3)cc2)CCCCC1		2.05	1.83	
13	510	7900	11000	< 0.25	67	11.2		CC(C)(C)N1CCN(c2ccc(-c3ccc(C(=O)NC4(C(=O)NCC#N)CCCCC4)cc3)cc2)CC1		2.4	2.87	
10	870	13000	2300	0.67	104	8.46	250	CN1CCCC(Oc2ccc(-c3ccc(C(=O)NC4(C(=O)NCC#N)CCCCC4)cc3)cc2)C1 (centres undefined)		1.5	1.35	
20	530	12000	5600	< 0.25	97	11.1	320	CN1CCC(Oc2ccc(-c3ccc(C(=O)NC4(C(=O)NCC#N)CCCCC4)cc3)cc2)CC1		1.9	1.9	
77	420	4900	7900	< 0.25	71	7.23	500	N#CCNC(=O)C1(NC(=O)c2ccc(-c3ccc(N4CCNCC4)cc3)cc2)CCCCC1	21	1.4	1.73	T1/2 (Rattus norvegicus [11]): 1.88 h; Tmax (Rattus norvegicus [12]): 2 h
21	540	6200	1200	< 0.25	43	3.27	370	COCCN1CCC(Oc2ccc(-c3ccc(C(=O)NC4(C(=O)NCC#N)CCCCC4)cc3)cc2)CC1		2.02	1.95	
35	280	7900	900	< 0.25	37	1.76	660	N#CCNC(=O)C1(NC(=O)c2ccc(-c3ccc(C4(F)CCNCC4)cc3)cc2)CCCCC1		0.783	0.8	
